Key:
Assay type in all cases: functional
[1] = system: CCRF-CEM; assay: Concentration required to reduce the viability of uninfected cells (CEM-CL13) by 50% on day 19.; details: Homo sapiens, 456 h, read-out: CD50 (the source's name)
In short: (§1)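 CEM-C113 cells (1×10^5 cells/mL) were infected with HIV-1 LAV-Bru or mock-infected, with compound dilutions in triplicate, for at least 7 days. Medium with or without drug was renewed every 3–4 days for longer runs. MTT absorbance was read at 540 nm. CD50 = 50% reduction of mock-infected absorbance; ED50 = dose giving 50% protection from CPE. Values are averages of at least two experiments.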

[2] = molecular target: Human immunodeficiency virus type 1 reverse transcriptase (Human immunodeficiency virus 1) (UniProt Q72547); assay: Compound ability to inhibit the production of HIV reverse transcriptase (RT) in preinfected PBL (peripheral blood lymphocytes) at 7 days at a concentration 1 uM
In short: (§2)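 PBL were infected with HIV-1 for 1 h at 37 °C, washed twice, and resuspended in complete medium with 10% interleukin-2 and anti-human α-interferon (1000 units/mL). Cells were plated at 1×10^6 cells/well with or without compound. At each time point, 50 µL supernatant was taken for RT assay ([³H]dTTP incorporation, cpm).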

[3] = molecular target: Human immunodeficiency virus type 1 reverse transcriptase (Human immunodeficiency virus 1) (UniProt Q72547); assay: Compound ability to inhibit the production of HIV reverse transcriptase (RT) in culture supernatant of CEM-CL13 on at 7 days at a concentration 0.2 uM
In short: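 CEM-C113 cells in RPMI 1640 with 5% heat-inactivated FCS and polybrene (2 µg/mL) were plated at 1×10^5 cells/mL with compound in PBS, in triplicate, and infected with HIV-1 LAV-Bru. From day 7, every 3–4 days, fresh medium with or without drug was added and 50 µL supernatant was taken for RT microassay. The RT microassay used poly(rA)-oligo(dT) and (methyl-³H)dTTP for 1 h at 37 °C, with TCA precipitation, read as cpm/50 µL.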

[4] = molecular target: Human immunodeficiency virus type 1 reverse transcriptase (Human immunodeficiency virus 1) (UniProt Q72547); assay: Compounds were evaluated for anti-RT activity by MTT dose and % cell / viability was reported at 7 days of culture
In short: (§3)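 HIV-1 was preincubated with compound at 25 µM for 60 min at 37 °C, pelleted, and added to CEM-C113 cells (1×10^5 cells/mL) for 60 min at 37 °C. Medium was then replaced without compound. At days 7 and 9, viability was read by MTT assay on 100 µL of cell suspension.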

[5] = molecular target: Human immunodeficiency virus type 1 reverse transcriptase (Human immunodeficiency virus 1) (UniProt Q72547); assay: Compounds were evaluated for anti-RT activity by MTT dose and %protection was reported at 13 days of culture
[6] = molecular target: Human immunodeficiency virus type 1 reverse transcriptase (Human immunodeficiency virus 1) (UniProt Q72547); assay: Compounds were evaluated for anti-RT activity by MTT dose and %protection was reported at 9 days of culture; in short: as §3
[7] = molecular target: Human immunodeficiency virus type 1 reverse transcriptase (Human immunodeficiency virus 1) (UniProt Q72547); assay: Percent inhibition evaluated for anti-RT activity at 0 days of culture; set-up: concentration or dose not given beside the values; details: concentration not given here
In short: (§4)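 HIV-1 (12 500 CCID50) was preincubated with compound at 25 µM final for 60 min at 37 °C, pelleted by ultracentrifugation and resuspended. RT was measured at once with poly(rA)-oligo(dT) and ³H-dTTP (1 h, 37 °C, cpm). Treated virus was then put on CEM-C113 cells for 60 min and replaced with compound-free medium. Supernatant RT was read at days 7 and 9.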

[8] = molecular target: Human immunodeficiency virus type 1 reverse transcriptase (Human immunodeficiency virus 1) (UniProt Q72547); assay: Compounds were evaluated for anti-RT activity at 9 days of culture; in short: as §4
[9] = molecular target: Human immunodeficiency virus type 1 reverse transcriptase (Human immunodeficiency virus 1) (UniProt Q72547); assay: Compound ability to inhibit the production of HIV reverse transcriptase (RT) in culture supernatant of monocytic U937 on at 7 days at a concentration 1 uM
In short: (§5)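 HIV-1-infected monocytic U937 cultures were kept up to 14 days with compound. Supernatant RT activity was measured as for CEM-C113, as [³H] cpm/50 µL. % inhibition = 100 − 100 × (cpm of treated samples / cpm of control virus).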

[10] = molecular target: Human immunodeficiency virus type 1 reverse transcriptase (Human immunodeficiency virus 1) (UniProt Q72547); assay: Compounds were evaluated for anti-RT activity at 7 days of culture; in short: as §4
[11] = system: CCRF-CEM; assay: Concentration required to reduce the viability of uninfected cells (CEM-CL13) by 50% on day 11.; details: Homo sapiens, 264 h, read-out: CD50 (the source's name); in short: as §1
[12] = molecular target: Human immunodeficiency virus type 1 reverse transcriptase (Human immunodeficiency virus 1) (UniProt Q72547); assay: Percent inhibition measured as the production of HIV reverse transcriptase (RT) in culture supernatant of monocytic U937 on at 7 days at a concentration 1 uM
In short: (§6)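 U937 cells in RPMI 1640 with 5% heat-inactivated FCS, penicillin, streptomycin and polybrene (2 μg/mL), 37 °C, 5% CO2. Infected with HIV-1 LAV-Bru; compounds diluted in PBS. 50 μL supernatant aliquots were assayed for RT: 1 h, 37 °C, pH 7.8, Mg2+, poly(rA)-oligo(dT), [3H]dTTP, TCA-pyrophosphate stop, filter counting. % inhibition = 100 − 100 × (treated cpm / virus-control cpm).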

[13] = molecular target: Human immunodeficiency virus type 1 reverse transcriptase (Human immunodeficiency virus 1) (UniProt Q72547); assay: Compound ability to inhibit the production of HIV reverse transcriptase (RT) in culture supernatant of monocytic U937 on at 11 days at a concentration 1 uM; in short: as §5
[14] = molecular target: Human immunodeficiency virus type 1 reverse transcriptase (Human immunodeficiency virus 1) (UniProt Q72547); assay: Percent inhibition measured as the production of HIV reverse transcriptase (RT) in culture supernatant of monocytic U937 on at 11 days at a concentration 1 uM; in short: as §6
[15] = system: CCRF-CEM; assay: Concentration that reduced by 50% the HIV induced CPE (cytopathic effect) on day 11.; details: Homo sapiens, 264 h, read-out: ED50 (the source's name); in short: as §1
[16] = molecular target: Human immunodeficiency virus type 1 reverse transcriptase (Human immunodeficiency virus 1) (UniProt Q72547); assay: Compound ability to inhibit the production of HIV reverse transcriptase (RT) in preinfected PBL (peripheral blood lymphocytes) at 10 days at a concentration 1 uM; in short: as §2
[17] = system: CCRF-CEM; assay: Concentration that reduced by 50% the HIV induced CPE (cytopathic effect) on day 22.; details: Homo sapiens, 528 h, read-out: ED50 (the source's name); in short: as §1
[18] = system: CCRF-CEM; assay: Concentration that reduced by 50% the HIV induced CPE (cytopathic effect) on day 7.; details: Homo sapiens, 168 h, read-out: ED50 (the source's name); in short: as §1
[19] = molecular target: Human immunodeficiency virus type 1 reverse transcriptase (Human immunodeficiency virus 1) (UniProt Q72547); assay: Compounds were evaluated for anti-RT activity at 0 days of culture; in short: as §4
[20] = molecular target: Human immunodeficiency virus type 1 reverse transcriptase (Human immunodeficiency virus 1) (UniProt Q72547); assay: Percent inhibition evaluated for anti-RT activity at 7 days of culture; set-up: concentration or dose not given beside the values; details: concentration not given here; in short: as §4
[21] = system: CCRF-CEM; assay: Concentration that reduced by 50% the HIV induced CPE (cytopathic effect) on day 19.; details: Homo sapiens, 456 h, read-out: ED50 (the source's name); in short: as §1
[22] = system: CCRF-CEM; assay: Concentration required to reduce the viability of uninfected cells (CEM-CL13) by 50% on day 7.; details: Homo sapiens, 168 h, read-out: CD50 (the source's name); in short: as §1
[23] = molecular target: Human immunodeficiency virus type 1 reverse transcriptase (Human immunodeficiency virus 1) (UniProt Q72547); assay: Compounds were evaluated for anti-RT activity by MTT dose and % cell / viability was reported at 13 days of culture
[24] = molecular target: Human immunodeficiency virus type 1 reverse transcriptase (Human immunodeficiency virus 1) (UniProt Q72547); assay: Percent inhibition evaluated for anti-RT activity at 9 days of culture; set-up: concentration or dose not given beside the values; details: concentration not given here; in short: as §4
[25] = molecular target: Human immunodeficiency virus type 1 reverse transcriptase (Human immunodeficiency virus 1) (UniProt Q72547); assay: Compound ability to inhibit the production of HIV reverse transcriptase (RT) in preinfected PBL (peripheral blood lymphocytes) at 7 days at a concentration 5 uM; in short: as §2
[26] = molecular target: Human immunodeficiency virus type 1 reverse transcriptase (Human immunodeficiency virus 1) (UniProt Q72547); assay: Compound ability to inhibit the production of HIV reverse transcriptase (RT) in preinfected PBL (peripheral blood lymphocytes) at 10 days at a concentration 5 uM; in short: as §2
[27] = molecular target: Human immunodeficiency virus type 1 reverse transcriptase (Human immunodeficiency virus 1) (UniProt Q72547); assay: Compound ability to inhibit the production of HIV reverse transcriptase (RT) in preinfected PBL (peripheral blood lymphocytes) at 14 days at a concentration 1 uM; in short: as §2
[28] = molecular target: Human immunodeficiency virus type 1 reverse transcriptase (Human immunodeficiency virus 1) (UniProt Q72547); assay: Compound ability to inhibit the production of HIV reverse transcriptase (RT) in preinfected PBL (peripheral blood lymphocytes) at 14 days at a concentration 5 uM; in short: as §2

`CCCCCCCCCCCCCCCCOP(=O)(OCCO[C@H]1O[C@H](CO)[C@@H](O)[C@H](O)[C@@H]1O)OCC1OC(n2cc(C)c(=O)[nH]c2=O)CC1N=[N+]=[N-]` (some centres undefined) showed a CC50 [1] of 3.4 µM, an Activity (c.p.m. 50ul-1) [2] of 30200 and an Activity (c.p.m. 50ul-1) [3] of 3900. The Cell viability [4] was 41%, the Protection [5] was 0% and the Protection [6] was 4%. For the same molecule, the inhibition [7] was 26%, the Activity (c.p.m. 50ul-1) [8] was 44000 and the Activity (c.p.m. 50ul-1) [9] was 401000. For the same molecule, the Activity (c.p.m. 50ul-1) [10] was 81000, the CC50 [11] was 28 µM and the inhibition [12] was 0%. It also gave an Activity (c.p.m. 50ul-1) [13] of 243000, an inhibition [14] of 0% and an EC50 [15] of 1 µM. The Activity (c.p.m. 50ul-1) [16] was 60200, the EC50 [17] was 1.3 µM and the EC50 [18] was 0.18 µM. For the same molecule, the Activity (c.p.m. 50ul-1) [19] was 13000, the inhibition [20] was 0% and the EC50 [21] was 1.7 µM. It also gave a CC50 [22] of 20 µM, a Cell viability [23] of 12% and an inhibition [24] of 0%.
Molecule `Cc1cn([C@H]2C[C@H](N=[N+]=[N-])[C@@H](CO)O2)c(=O)[nH]c1=O` [ZIDOVUDINE] has a CC50 [1] of 26 µM, an Activity (c.p.m. 50ul-1) [2] of 972 and an Activity (c.p.m. 50ul-1) [3] of 1500. It also gave a Cell viability [4] of 100%, a Protection [5] of 26% and a Protection [6] of 76%. For the same molecule, the Activity (c.p.m. 50ul-1) [8] was 7500, the Activity (c.p.m. 50ul-1) [9] was 36000 and the Activity (c.p.m. 50ul-1) [25] was 965. The Activity (c.p.m. 50ul-1) [10] was 5000, the CC50 [11] was 23 µM and the inhibition [12] was 85%. For the same molecule, the Activity (c.p.m. 50ul-1) [13] was 134000, the inhibition [14] was 7% and the EC50 [15] was 0.12 µM. It also gave an Activity (c.p.m. 50ul-1) [26] of 984, an Activity (c.p.m. 50ul-1) [16] of 757 and an Activity (c.p.m. 50ul-1) [27] of 2020. It also gave an EC50 [17] of 0.45 µM, an EC50 [18] of 0.12 µM and an Activity (c.p.m. 50ul-1) [19] of 19000. It also gave an inhibition [20] of 92%, an EC50 [21] of 0.18 µM and a CC50 [22] of 26 µM. The Cell viability [23] was 34%, the inhibition [24] was 76% and the Activity (c.p.m. 50ul-1) [28] was 302.
`Cc1cn([C@H]2C[C@H](N=[N+]=[N-])[C@@H](COP(=O)(O)OC[C@H]3OC(O)[C@H](O)[C@@H](O)[C@@H]3O)O2)c(=O)[nH]c1=O` (some centres undefined) showed a CC50 [1] of 38 µM, an Activity (c.p.m. 50ul-1) [2] of 1010 and an Activity (c.p.m. 50ul-1) [3] of 1600. The Cell viability [4] was 50%, the Protection [5] was 0% and the Protection [6] was 13%. The inhibition [7] was 0%, the Activity (c.p.m. 50ul-1) [8] was 28000 and the Activity (c.p.m. 50ul-1) [9] was 158000. The Activity (c.p.m. 50ul-1) [25] was 890, the Activity (c.p.m. 50ul-1) [10] was 19000 and the CC50 [11] was 35 µM. For the same molecule, the inhibition [12] was 36%, the Activity (c.p.m. 50ul-1) [13] was 145000 and the inhibition [14] was 0%. The EC50 [15] was 0.16 µM, the Activity (c.p.m. 50ul-1) [26] was 798 and the Activity (c.p.m. 50ul-1) [16] was 771. The Activity (c.p.m. 50ul-1) [27] was 408, the EC50 [17] was 0.9 µM and the EC50 [18] was 0.2 µM. For the same molecule, the Activity (c.p.m. 50ul-1) [19] was 32000, the inhibition [20] was 70% and the EC50 [21] was 0.7 µM. It also gave a CC50 [22] of 30 µM, a Cell viability [23] of 17% and an inhibition [24] of 10%. It also gave an Activity (c.p.m. 50ul-1) [28] of 732.

Reference: ChEMBL document CHEMBL1125259, “Lipophilic glycosyl phosphotriester derivatives of AZT: synthesis, NMR transmembrane transport study, and antiviral activity” (1991)
